Test results reported in ChEMBL document CHEMBL1759952, “Synthesis and anticancer activities of some novel 2-(benzo[d]thiazol-2-yl)-8-substituted-2H-pyrazolo[4,3-c]quinolin-3(5H)-ones” (Eur J Med Chem, 2011).
≈ marks a conversion by molar mass, not a printed value.

Tests used:
SF-295 = experiment: Cytotoxicity against human SF295 cells for 72 hrs by MTT assay; type: functional, cell-based; conditions: SF-295, 72 h
Summary of the method: (§1)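 Cells kept in RPMI 1640 with 10% fetal bovine serum, 2 mM glutamine, 100 U/mL penicillin and streptomycin, at 37 °C under 5% CO₂. Compounds were dissolved in DMSO and diluted with water to 1 mg/mL, then incubated with cells for 72 h. Growth was read by MTT, with doxorubicin as positive control. IC₅₀ is the concentration giving 50% growth inhibition, in triplicate.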

[1] = Toxicity against mouse erythrocytes assessed as hemolysis after 30 mins by spectrometric analysis; type: cell-based, Erythrocyte
Summary of the method: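 Used a 2% mouse erythrocyte suspension in 0.85% NaCl with 10 mM CaCl₂. Compounds (DMSO stock diluted in water) were tested across a graded range, 30 min at room temperature, then centrifuged. Released hemoglobin in the supernatant was read at 540 nm. DMSO was the negative control and 1% Triton X-100 the positive control. EC₅₀ = effective concentration.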

HL-60 = experiment: Cytotoxicity against human HL60 cells for 72 hrs by MTT assay; type: functional, cell-based; conditions: HL-60, 72 h; summary of the method: as §1
HCT-8 = experiment: Cytotoxicity against human HCT8 cells for 72 hrs by MTT assay; type: functional, cell-based; conditions: HCT-8, 72 h; summary of the method: as §1
MDA-MB-435 = experiment: Cytotoxicity against human MDA-MB-435 cells for 72 hrs by MTT assay; type: functional, cell-based; conditions: MDA-MB-435, 72 h; summary of the method: as §1

With `O=c1c2c[nH]c3ccc(Cl)cc3c-2nn1-c1nc2ccccc2s1` the IC50 (SF-295) was over 5 µg/mL, the EC50 at 30 min [1] was over 250 µg/mL and the IC50 (HL-60) was over 5 µg/mL. It also gave an IC50 (HCT-8) of over 5 µg/mL and an IC50 (MDA-MB-435) of over 5 µg/mL.
For `Cc1ccc2[nH]cc3c(=O)n(-c4nc5ccccc5s4)nc-3c2c1`, the IC50 (SF-295) was 4.5 µg/mL (≈ 13.5 µM), the EC50 at 30 min [1] was over 250 µg/mL and the IC50 (HL-60) was over 5 µg/mL. The IC50 (HCT-8) was 4.1 µg/mL (≈ 12.3 µM) and the IC50 (MDA-MB-435) was 2.3 µg/mL (≈ 6.92 µM).
`O=c1c2c[nH]c3ccc(Br)cc3c-2nn1-c1nc2ccccc2s1` gave an IC50 (SF-295) of 4.1 µg/mL (≈ 10.3 µM), an EC50 at 30 min [1] of over 250 µg/mL and an IC50 (HL-60) of 3 µg/mL (≈ 7.55 µM). The IC50 (HCT-8) was over 5 µg/mL and the IC50 (MDA-MB-435) was 1.6 µg/mL (≈ 4.03 µM).
`O=c1c2c[nH]c3ccc(F)cc3c-2nn1-c1nc2ccccc2s1` gave an IC50 (SF-295) of over 5 µg/mL, an EC50 at 30 min [1] of over 250 µg/mL and an IC50 (HL-60) of over 5 µg/mL. It also gave an IC50 (HCT-8) of over 5 µg/mL and an IC50 (MDA-MB-435) of over 5 µg/mL.
In the case of `O=c1c2c[nH]c3ccc([N+](=O)[O-])cc3c-2nn1-c1nc2ccccc2s1`, the IC50 (SF-295) is reported as over 5 µg/mL, the EC50 at 30 min [1] is reported as over 250 µg/mL and the IC50 (HL-60) is reported as over 5 µg/mL. For the same molecule, the IC50 (HCT-8) was over 5 µg/mL and the IC50 (MDA-MB-435) was over 5 µg/mL.
With `COc1cccc2c1C(=O)c1c(O)c3c(c(O)c1C2=O)C[C@@](O)(C(=O)CO)C[C@@H]3O[C@H]1C[C@H](N)[C@H](O)[C@H](C)O1` [DOXORUBICIN] the IC50 (HL-60) was 0.03 µg/mL (≈ 0.0552 µM), the IC50 (HCT-8) was 0.06 µg/mL (≈ 0.11 µM) and the IC50 (MDA-MB-435) was 0.69 µg/mL (≈ 1.27 µM).
Work on `COc1ccc2[nH]cc3c(=O)n(-c4nc5ccccc5s4)nc-3c2c1` yielded an IC50 (SF-295) of over 5 µg/mL, an EC50 at 30 min [1] of over 250 µg/mL and an IC50 (HL-60) of over 5 µg/mL. For the same molecule, the IC50 (HCT-8) was over 5 µg/mL and the IC50 (MDA-MB-435) was over 5 µg/mL.
`O=c1c2c[nH]c3ccccc3c-2nn1-c1nc2ccccc2s1` showed an IC50 (SF-295) of over 5 µg/mL, an EC50 at 30 min [1] of over 250 µg/mL and an IC50 (HL-60) of over 5 µg/mL. For the same molecule, the IC50 (HCT-8) was over 5 µg/mL and the IC50 (MDA-MB-435) was over 5 µg/mL.
